Source: ChEMBL document CHEMBL1125361, “Effect of modification of the basic residues of dynorphin A-(1-13) amide on kappa opioid receptor selectivity and opioid activity” (J Med Chem, 1992)

Key:
[1] = molecular target: Kappa-type opioid receptor (Cavia porcellus, UniProt P41144); assay: Inhibition of [3H]- bremazocine to opioid receptor kappa of guinea pig […] membranes was determined
How it was run: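 Guinea pig cerebellar membranes labelled with [3H]bremazocine at 4 °C with bestatin and 100 nM DAMGO present. Nonspecific binding defined with 1 μM Dyn A-(1-13)NH2. Ki from Cheng-Prusoff using KD 0.0549 nM for [3H]bremazocine.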

[2] = molecular target: Delta-type opioid receptor (Rattus norvegicus, UniProt P33533); assay: Inhibition of [3H]DPDPE to opioid receptor delta of rat fore brain membranes was determined; assay type: cell membranes, Membrane
How it was run: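 [3H]DPDPE displacement from rat forebrain membranes at 4 °C, peptidase inhibitors included. Nonspecific binding taken with 10 μM unlabeled DPDPE. Cheng-Prusoff Ki using KD 7.63 nM.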

Mu-type opioid receptor = Mu-type opioid receptor (Rattus norvegicus, UniProt P33535); assay: Inhibition of [3H]DAMGO to opioid receptor mu of rat fore brain membranes was determined; assay type: cell membranes, Membrane
How it was run: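 Rat forebrain membranes with [3H]DAMGO at 4 °C in presence of peptidase inhibitors. Nonspecific binding defined by 10 μM levorphanol. Ki derived via Cheng-Prusoff, KD 0.314 nM.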

[3] = molecular target: Opioid receptor (mu and kappa) (Cavia porcellus, UniProt P41144+P97266); assay: Opioid receptor activity in guinea pig ileum; assay type: functional, tissue-based
How it was run: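 Isolated guinea pig ileum in tissue bath, agonist dose-response curves. When norbinaltorphimine was used, the antagonist was added 10 min before the agonist dose-response determination.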

Cavia porcellus = organism: Cavia porcellus; assay: Potency was evaluated in guinea pig ileum relative to Dynorphin A.; assay type: functional
How it was run: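 Isolated guinea pig ileum; agonist dose–response curves were determined. In the experiments using norbinaltorphimine, the antagonist was added to the tissue bath 10 min before the agonist dose–response curve was run.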

Chain of Kappa-type opioid receptor (P41144 whole entry): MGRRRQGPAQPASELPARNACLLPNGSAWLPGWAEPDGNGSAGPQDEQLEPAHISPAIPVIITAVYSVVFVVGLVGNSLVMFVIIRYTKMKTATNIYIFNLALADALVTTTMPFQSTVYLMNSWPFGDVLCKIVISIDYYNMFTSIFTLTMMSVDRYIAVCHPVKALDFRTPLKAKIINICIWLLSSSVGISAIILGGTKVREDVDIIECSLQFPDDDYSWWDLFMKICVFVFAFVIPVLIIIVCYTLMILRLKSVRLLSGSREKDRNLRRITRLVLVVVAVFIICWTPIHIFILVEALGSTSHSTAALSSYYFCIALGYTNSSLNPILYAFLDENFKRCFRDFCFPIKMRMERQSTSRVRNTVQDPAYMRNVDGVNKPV
Chain of Mu-type opioid receptor (P33535 whole entry): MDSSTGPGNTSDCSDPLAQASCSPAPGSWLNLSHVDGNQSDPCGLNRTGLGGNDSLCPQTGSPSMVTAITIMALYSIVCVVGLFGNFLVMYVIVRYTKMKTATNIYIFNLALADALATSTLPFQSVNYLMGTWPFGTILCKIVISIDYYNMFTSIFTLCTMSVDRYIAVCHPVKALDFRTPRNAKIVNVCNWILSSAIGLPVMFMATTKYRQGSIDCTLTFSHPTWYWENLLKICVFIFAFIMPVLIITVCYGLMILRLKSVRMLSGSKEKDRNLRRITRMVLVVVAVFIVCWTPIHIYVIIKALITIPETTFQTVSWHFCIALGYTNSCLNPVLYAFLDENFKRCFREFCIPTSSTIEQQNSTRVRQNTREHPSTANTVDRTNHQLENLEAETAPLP
Chain of Delta-type opioid receptor (P33533 whole entry): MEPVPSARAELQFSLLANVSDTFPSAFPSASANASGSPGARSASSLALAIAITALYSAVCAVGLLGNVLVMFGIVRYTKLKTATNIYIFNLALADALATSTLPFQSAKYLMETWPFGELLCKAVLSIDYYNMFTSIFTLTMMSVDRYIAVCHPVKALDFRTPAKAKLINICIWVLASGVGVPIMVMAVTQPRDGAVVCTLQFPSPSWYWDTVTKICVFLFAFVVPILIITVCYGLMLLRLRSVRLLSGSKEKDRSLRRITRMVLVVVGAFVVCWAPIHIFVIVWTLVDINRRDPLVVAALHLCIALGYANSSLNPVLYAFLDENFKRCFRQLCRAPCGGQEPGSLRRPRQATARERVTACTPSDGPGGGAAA

| Molecule | Ki [1] [pM] | Ki [2] [pM] | Ki (Mu-type opioid receptor) [pM] | IC50 [3] [pM] | Relative potency (Cavia porcellus) [%] |
| --- | --- | --- | --- | --- | --- |
| H-YGGFLRRIKPKLK-NH2 [listing 1 of 2 here] | 6.7 | 1900 | 46 |  |  |
| CC[C@H](C)[C@H](NC(=O)[C@H](CCCN=C(N)N)NC(=O)[C@H](CCCN=C(N)N)NC(=O)[C@H](CC(C)C)NC(=O)[C@H](Cc1ccccc1)NC(=O)CNC(=O)CNC(=O)[C@@H](N)Cc1ccc(O)cc1)C(=O)N[C@@H](CCCCNC(C)=O)C(=O)N1CCC[C@H]1C(=O)N[C@@H](CCCCN)C(=O)N[C@@H](CC(C)C)C(=O)N[C@@H](CCCCN)C(N)=O | 4.2 | 1300 | 43 | 260 | 91 |
| CC[C@H](C)[C@H](NC(=O)[C@H](CCCN=C(N)N)NC(=O)[C@H](CCCN=C(N)N)NC(=O)[C@H](CC(C)C)NC(=O)[C@H](Cc1ccccc1)NC(=O)CNC(=O)CNC(=O)[C@@H](N)Cc1ccc(O)cc1)C(=O)N[C@@H](CCCN=C(N)N)C(=O)N1CCC[C@H]1C(=O)N[C@@H](CCCCNC(C)=O)C(=O)N[C@@H](CC(C)C)C(=O)N[C@@H](CCCCN)C(N)=O | 53 | 450 | 30 | 160 | 148 |
| H-YGGFLRKIRPKLK-NH2 [listing 1 of 2 here] | 21 | 1600 | 55 |  |  |
| CC[C@H](C)[C@H](NC(=O)[C@H](CCCN=C(N)N)NC(=O)[C@H](CCCN=C(N)N)NC(=O)[C@H](CC(C)C)NC(=O)[C@H](Cc1ccccc1)NC(=O)CNC(=O)CNC(=O)[C@@H](N)Cc1ccc(O)cc1)C(=O)N[C@@H](CCCN=C(N)N)C(=O)N1CCC[C@H]1C(=O)N[C@@H](CCCCN)C(=O)N[C@@H](CC(C)C)C(=O)N[C@@H](CCCCN)C(N)=O | 23 | 1900 | 400 | 240 | 100 |
| H-YGGFLRKIRPKLK-NH2 [listing 2 of 2 here] |  |  |  | 190 | 122 |
| H-YGGFLKRIRPKLK-NH2 [listing 1 of 2 here] | 20 | 5900 | 75 |  |  |
| H-YGGFLRK(Ac)IRPKLK-NH2 | 140 | 1100 | 180 | 340 | 69 |
| H-YGGFLKRIRPKLK-NH2 [listing 2 of 2 here] |  |  |  | 250 | 94 |
| CC[C@H](C)[C@H](NC(=O)[C@H](CCCN=C(N)N)NC(=O)[C@H](CCCN=C(N)N)NC(=O)[C@H](CC(C)C)NC(=O)[C@H](Cc1ccccc1)NC(=O)CNC(=O)CNC(=O)[C@@H](N)Cc1ccc(O)cc1)C(=O)N[C@@H](CCCN=C(N)N)C(=O)N1CCC[C@H]1C(=O)N[C@@H](CCCCN)C(=O)N[C@@H](CC(C)C)C(=O)N[C@@H](CCCCNC(C)=O)C(N)=O | 150 | 4600 | 61 | 190 | 126 |
| H-YGGFLK(Ac)RIRPKLK-NH2 | 24 | 420 | 18 | 640 | 37 |
| H-YGGFLRRIKPKLK-NH2 [listing 2 of 2 here] |  |  |  | 270 | 89 |
